According to ChEMBL document CHEMBL3875163, “Novel urea and bis-urea primaquine derivatives with hydroxyphenyl or halogenphenyl substituents: Synthesis and biological evaluation” (Eur J Med Chem, 2016):
≈ marks a conversion by molar mass, not a printed value.

How the values were obtained:
[1] = Growth inhibition of human MCF7 cells after 72 hrs by MTT assay; type: functional, cell-based; settings: MCF7, 72 h
Summary of the method: (§1)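 Modified NCI DTP protocol: cells in DMEM with 10% FBS, 2 mM glutamine, antibiotics, 37 °C, 5% CO2; seeded 1 × 10^4 to 3 × 10^4 cells/ml on day 0, exposed to five 10-fold dilutions (10^-8 to 10^-4 M) for 72 h; solvent control. MTT read-out; quadruplicate points in three experiments; IC50 by linear regression of growth percentages bracketing 50%.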

[2] = test system: Bacillus cereus; assay: Antibacterial activity against Bacillus cereus ATCC 11778 after 18 hrs by serial microdilution broth assay; type: functional; settings: ATCC 11778, 18 h
Summary of the method: (§2)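 Broth microdilution MIC per EUCAST for aerobic bacteria in Mueller-Hinton broth, serial dilution 1000 to 0.78125 µg/ml from 10 mg/ml DMSO stocks. Inoculum from trypticase soy broth cultures (18 h, 37 °C), set to 0.5 McFarland in PBS pH 7.4, diluted 1:10. 18 h aerobic incubation at 35 °C in dark, then TTC 0.5 mg/ml for 3 h, HCl-isopropanol, A490. MIC = lowest concentration giving 50% inhibition versus untreated; duplicates.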

[3] = test system: Staphylococcus aureus; assay: Antibacterial activity against methicillin resistant Staphylococcus aureus MFBF 10679 after 18 hrs by serial microdilution broth assay; type: functional; settings: MFBF 10679, 18 h
Summary of the method: (§3)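 EUCAST-based broth microdilution in Mueller-Hinton broth. Glycerol stock cultures grown in trypticase soy broth 18 h at 37 °C; inoculum in PBS pH 7.4 at 0.5 McFarland, diluted 1:10 in broth. Compounds from DMSO stocks, 1000 to 0.78125 µg/ml; 18 h aerobic, 35 °C, dark. TTC 0.5 mg/ml added, 3 h, then HCl/isopropanol, A490. MIC = lowest concentration giving 50% inhibition vs untreated; duplicates, averaged.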

[4] = Growth inhibition of human MIAPaCa2 cells after 72 hrs by MTT assay; type: functional, cell-based; settings: MIA PaCa-2, 72 h
[5] = test system: Glycine max; assay: Inhibition of soybean LOX assessed as reduction in conversion of sodium linoleate to 13-hydroperoxylinoleic acid at 1 x 10^-4 M relative to control
Summary of the method: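 Soybean lipoxygenase incubated at room temperature with sodium linoleate (0.1 mM) and test compound (DMSO stocks); formation of 13-hydroperoxylinoleic acid read at 234 nm. Single-point screening at 1 × 10^-4 M; IC50 from several concentrations. At least triplicate.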

[6] = test system: Staphylococcus aureus; assay: Antibacterial activity against methicillin resistant Staphylococcus aureus MFBF 10682 after 18 hrs by serial microdilution broth assay; type: functional; settings: MFBF 10682, 18 h; summary of the method: as §3
[7] = test system: Staphylococcus aureus; assay: Antibacterial activity against methicillin sensitive Staphylococcus aureus ATCC 25923 after 18 hrs by serial microdilution broth assay; type: functional; settings: ATCC 25923, 18 h; summary of the method: as §3
[8] = Hemolytic activity against human RBC at 100 ug/ml after 1 hr relative to control; type: ADME, cell-based, Erythrocyte; settings: red blood cells (RBC), read-out: Activity
[9] = test system: Escherichia coli; assay: Antibacterial activity against Escherichia coli ATCC 10535 after 18 hrs by serial microdilution broth assay; type: functional; settings: ATCC 10535, 18 h; summary of the method: as §2
[10] = Antioxidant activity assessed as DPPH radical scavenging activity at 100 uM after 20 mins relative to control; type: functional
Summary of the method: (§4)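 Compound in DMSO added to DPPH in absolute ethanol, 0.1 mM final; absorbance at 517 nm after 20 and 60 min at room temperature. At least triplicate.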

[11] = Growth inhibition of human CEM cells after 72 hrs by MTT assay; type: functional, cell-based; settings: CCRF-CEM
[12] = test system: Candida albicans; assay: Antifungal activity against Candida albicans ATCC 90028 after 18 hrs by serial microdilution broth assay; type: functional; settings: ATCC 90028, 18 h
Summary of the method: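 Yeast microdilution in RPMI 1640 with glutamine plus 2% glucose, 1000 to 0.78125 µg/ml from 10 mg/ml DMSO stocks. Growth read with XTT (10 mg/ml) mixed 7:1 with menadione (1 mg/ml in acetone), absorbance at 540 nm. MIC taken as lowest concentration giving 50% growth inhibition versus untreated cells; tests in duplicate.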

[13] = Growth inhibition of human NCI-H460 cells after 72 hrs by MTT assay; type: functional, cell-based; settings: NCI-H460, 72 h; summary of the method: as §1
[14] = test system: Pseudomonas aeruginosa; assay: Antibacterial activity against multi-drug resistant Pseudomonas aeruginosa MFBF after 18 hrs by serial microdilution broth assay; type: functional; summary of the method: as §3
[15] = Antioxidant activity assessed as inhibition of AAPH-induced linoleic acid lipid peroxidation at 1 x 10^-4 M by UV-absorbance method relative to control; type: functional
Summary of the method: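 Linoleic acid peroxidation: 16 mM sodium linoleate dispersion in 0.05 M phosphate buffer pH 7.4 at 37 °C under air, initiated by AAPH (40 mM solution); compound at 1 × 10^-4 M; oxidation followed at 234 nm. At least triplicate.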

[16] = test system: Enterococcus faecalis; assay: Antibacterial activity against vancomycin resistant Enterococcus faecalis MFBF 11419 after 18 hrs by serial microdilution broth assay; type: functional; settings: MFBF 11419, 18 h; summary of the method: as §3
[17] = test system: Pseudomonas aeruginosa; assay: Antibacterial activity against Pseudomonas aeruginosa ATCC 9027 after 18 hrs by serial microdilution broth assay; type: functional; settings: ATCC 9027, 18 h; summary of the method: as §3
[18] = test system: Staphylococcus aureus; assay: Antibacterial activity against Staphylococcus aureus ATCC 6538 after 18 hrs by serial microdilution broth assay; type: functional; settings: ATCC 6538, 18 h; summary of the method: as §2
[19] = Growth inhibition of mouse L1210 cells after 72 hrs by MTT assay; type: functional, cell-based; settings: L1210, 72 h
[20] = test system: Enterococcus faecalis; assay: Antibacterial activity against vancomycin susceptible Enterococcus faecalis ATCC 29212 after 18 hrs by serial microdilution broth assay; type: functional; settings: ATCC 29212, 18 h; summary of the method: as §2
[21] = test system: Pseudomonas aeruginosa; assay: Antibacterial activity against Pseudomonas aeruginosa ATCC 27853 after 18 hrs by serial microdilution broth assay; type: functional; settings: ATCC 27853, 18 h; summary of the method: as §2
[22] = Antioxidant activity assessed as DPPH radical scavenging activity at 100 uM after 60 mins relative to control; type: functional; summary of the method: as §4
[23] = Growth inhibition of human SW620 cells after 72 hrs by MTT assay; type: functional, cell-based; settings: SW-620, 72 h; summary of the method: as §1
[24] = test system: Bacillus pumilus; assay: Antibacterial activity against Bacillus pumilus NCTC 8241 after 18 hrs by serial microdilution broth assay; type: functional; settings: NCTC 8241, 18 h; summary of the method: as §2
[25] = test system: Staphylococcus aureus; assay: Antibacterial activity against methicillin sensitive Staphylococcus aureus ATCC 25213 after 18 hrs by serial microdilution broth assay; type: functional; settings: ATCC 25213, 18 h; summary of the method: as §2
[26] = Growth inhibition of human Molt4/C8 cells after 72 hrs by MTT assay; type: functional, cell-based; settings: MOLT-4, 72 h
[27] = Growth inhibition of human HeLa cells after 72 hrs by MTT assay; type: functional, cell-based
[28] = Cytotoxicity against HEK cells assessed as reduction in cell viability at 3.125 to 25 ug/ml after 24 hrs by MTT assay; type: toxicity, cell-based; settings: human, hek293, 24 h
Summary of the method: (§5)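 HEK 293 cells, 5 × 10^3 per well, treated next day for 24 h with compound (range within 200 to 1.5625 µg/ml). MTT 0.5 mg/ml in DMEM/10% FBS, 4 h at 37 °C, 5% CO2; formazan in DMSO, A570. Viability as percent of untreated control; triplicates, three independent experiments.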

[29] = test system: Bacillus spizizenii; assay: Antibacterial activity against Bacillus subtilis ATCC 6633 after 18 hrs by serial microdilution broth assay; type: functional; settings: ATCC 6633, 18 h; summary of the method: as §2
[30] = Cytotoxicity against HEK cells assessed as reduction in cell viability at 6.25 to 100 ug/ml after 24 hrs by MTT assay; type: toxicity, cell-based; settings: human, hek293, 24 h; summary of the method: as §5

Compound	IC50 [1]	MIC50 [2]	MIC50 [3]	IC50 [4]	inhibition [5]	MIC50 [6]	MIC50 [7]	hemolysis at 1 h, 100 ug/ml [8]	MIC50 [9]	Activity [10]	IC50 [11]	MIC50 [12]	IC50 [13]	MIC50 [14]	inhibition [15]	MIC50 [16]	MIC50 [17]	MIC50 [18]	IC50 [19]	MIC50 [20]	also measured
COc1cc(NC(C)CCCNC(=O)Nc2cc(C(F)(F)F)cc(C(F)(F)F)c2)c2ncccc2c1 (stereo not drawn)	1.6 µM	100 µg/mL (≈ 194 µM)	> 100 µg/mL	4.7 µM	42.3%	> 100 µg/mL	6.3 µg/mL (≈ 12.2 µM)	< 1%	> 100 µg/mL	51.7%	4.1 µM	> 100 µg/mL	8.3 µM	> 100 µg/mL	90.2%	> 100 µg/mL	100 µg/mL (≈ 194 µM)	1.6 µg/mL (≈ 3.11 µM)	3.5 µM	> 100 µg/mL	MIC50 [21]: 12.5 µg/mL (≈ 24.3 µM); Activity [22]: 55.2%; IC50 [23]: 3.9 µM; MIC50 [24]: 12.5 µg/mL (≈ 24.3 µM); MIC50 [25]: 12.5 µg/mL (≈ 24.3 µM); IC50 [26]: 12 µM; IC50 [27]: 3.1 µM; Activity [28]: Toxic; MIC50 [29]: > 100 µg/mL
COc1cc(NC(C)CCCNC(=O)Nc2cccc(O)c2)c2ncccc2c1 (stereo not drawn)	11 µM	50 µg/mL (≈ 127 µM)	100 µg/mL (≈ 254 µM)	46 µM	50.8%	50 µg/mL (≈ 127 µM)	50 µg/mL (≈ 127 µM)	< 1%	100 µg/mL (≈ 254 µM)	48.6%	32 µM	> 100 µg/mL	25 µM	100 µg/mL (≈ 254 µM)	66.9%	> 100 µg/mL	100 µg/mL (≈ 254 µM)	20 µg/mL (≈ 50.7 µM)	25 µM	> 100 µg/mL	Activity [30]: Non-Toxic; MIC50 [21]: 50 µg/mL (≈ 127 µM); Activity [22]: 52.3%; IC50 [23]: 27 µM; MIC50 [24]: 12.5 µg/mL (≈ 31.7 µM); MIC50 [25]: 50 µg/mL (≈ 127 µM); IC50 [26]: 24 µM; IC50 [27]: 48 µM; MIC50 [29]: 50 µg/mL (≈ 127 µM)
